Converted amounts (≈) assume the structure as drawn.
What was measured:
Assay type in all cases: functional, Salmonella enterica subsp. enterica serovar Enteritidis
Salmonella enteritidis [1] = assay: Antimicrobial activity against marA::aph-deficient ciprofloxacin-resistant Salmonella enterica serovar enteritidis isolate 104-cip harboring gyrA D87Y,S83F mutant gene by Etest
Method in brief: (§1)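 Deletions (acrB, marA, soxS or ramA) were moved from SL1344 mutants into the isolates by P22 phage transduction. Transductants were selected on LB agar with 50 µg/ml kanamycin, and insertion of the kanamycin resistance gene was confirmed by PCR. MICs were then determined by Etest.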

Salmonella enteritidis [2] = assay: Antimicrobial activity against Salmonella enterica serovar enteritidis isolate 5408 harboring gyrA D87Y mutant gene by Etest
Salmonella enteritidis [3] = assay: Antimicrobial activity against acrB::aph-deficient ciprofloxacin-resistant Salmonella enterica serovar enteritidis isolate 104-cip harboring gyrA D87Y,S83F mutant gene by Etest; method in brief: as §1
Salmonella enteritidis [4] = assay: Antimicrobial activity against acrB::aph-deficient ciprofloxacin-resistant Salmonella enterica serovar enteritidis isolate 5408-cip harboring gyrA D87Y, gyrB E466D, parE V461G mutant gene by Etest; method in brief: as §1
Salmonella enteritidis [5] = assay: Antimicrobial activity against soxS::aph-deficient ciprofloxacin-resistant Salmonella enterica serovar enteritidis isolate 104-cip harboring gyrA D87Y,S83F mutant gene by Etest; method in brief: as §1
Salmonella enteritidis [6] = assay: Antimicrobial activity against Salmonella enterica serovar enteritidis isolate 104 harboring gyrA D87Y mutant gene by Etest
Salmonella enteritidis [7] = assay: Antimicrobial activity against ramA::aph-deficient ciprofloxacin-resistant Salmonella enterica serovar enteritidis isolate 5408-cip harboring gyrA D87Y, gyrB E466D, parE V461G mutant gene by Etest; method in brief: as §1
Salmonella enteritidis [8] = assay: Antimicrobial activity against Salmonella enterica serovar enteritidis isolate 104-cip harboring gyrA D87Y,S83F mutant gene by Etest
Salmonella enteritidis [9] = assay: Antimicrobial activity against ciprofloxacin-resistant Salmonella enterica serovar enteritidis isolate 5408-cip harboring gyrA D87Y, gyrB E466D, parE V461G mutant gene by Etest

## O=C(N[C@H](CO)[C@H](O)c1ccc([N+](=O)[O-])cc1)C(Cl)Cl [CHLORAMPHENICOL]
Salmonella enteritidis [1]
  MIC: 3 µg/mL (≈ 9.28 µM)
Salmonella enteritidis [2]
  MIC: 3 µg/mL (≈ 9.28 µM)
Salmonella enteritidis [3]
  MIC: 0.75 µg/mL (≈ 2.32 µM)
Salmonella enteritidis [4]
  MIC: 0.5 µg/mL (≈ 1.55 µM)
Salmonella enteritidis [5]
  MIC: 1.5 µg/mL (≈ 4.64 µM)
Salmonella enteritidis [6]
  MIC: 2 µg/mL (≈ 6.19 µM)
Salmonella enteritidis [7]
  MIC: 3 µg/mL (≈ 9.28 µM)
Salmonella enteritidis [8]
  MIC: 96 µg/mL (≈ 297 µM)
Salmonella enteritidis [9]
  MIC: 16 µg/mL (≈ 49.5 µM)

Source: ChEMBL document CHEMBL1629649, “Multiple regulatory pathways associated with high-level ciprofloxacin and multidrug resistance in Salmonella enterica serovar enteritidis: involvement of RamA and other global regulators” (2009)
